Data: ChEMBL document CHEMBL1156478, “Loss of huntingtin function complemented by small molecules acting as repressor element 1/neuron restrictive silencer element silencer modulators” (J Biol Chem, 2007)
Active and inactive are the calls of the source. The calls are words filed in the database; no cut-off is given here.

What was measured:
[1] = system: ST14A; assay: Induction of REST/NRSF-coupled repression of luciferase tagged rat RE1/NRSE BDNF promoter activity expressed in ST14A cells at 5 nM assessed as increase in luciferase activity; assay type: cell-based
Method in brief: (§1)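 ST14A rat neural cells stably carrying RE1/NRSE(BDNF)-luciferase reporter (DiaNRSE-Luc8 clone), grown in DMEM/10% heat-inactivated FBS at 33 °C, 5% CO2. Compounds from 10 mM DMSO stocks added to cells plated the day before; 72 h exposure in 96-well format, triplicate. Firefly luciferase read after luciferin, expressed as RLU per µg protein (BCA) relative to untreated cells.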

[2] = system: ST14A; assay: Induction of REST/NRSF-coupled repression of luciferase tagged rat RE1/NRSE BDNF promoter activity expressed in ST14A cells at 10 nM assessed as increase in luciferase activity; assay type: cell-based; method in brief: as §1
[3] = (§2) […] of REST/NRSF-coupled repression of luciferase tagged rat RE1/NRSE BDNF promoter activity expressed in ST14A cells assessed as increase in luciferase activity; assay type: cell-based
Method in brief: (§3)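 Stable ST14A clone carrying RE1/NRSE(BDNF)-firefly luciferase, selected for DN:REST responsiveness; cells in 96 wells exposed after adhesion to compounds (DMSO, 10 mM stock) in triplicate, 72 h; luciferin added, luminescence expressed as RLU per µg protein (BCA), relative to untreated; EC50 from dose–response.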

[4] = system: ST14A; assay: […] of REST/NRSF-coupled repression of luciferase tagged rat RE1/NRSE BDNF promoter activity expressed in ST14A cells at 75 nM assessed as increase in luciferase activity; assay type: cell-based; method in brief: as §3
[5] = system: ST14A; assay: Increase in BDNF mRNA expression in rat ST14A cells expressing RE1/NRSE BDNF promoter after 72 hrs by RT-PCR relative to control; assay type: functional, cell-based
Method in brief: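 Cells treated 72 h; total RNA (1 µg) reverse transcribed, three independent reactions per RNA stock, triplicate SYBR Green real-time PCR with 25 ng cDNA, 0.2 µM primers; BDNF cycling 95 °C 10 min then 40 × (95 °C 10 s, 56 °C 10 s, 72 °C 20 s), melt-curve check; normalized to β-actin, fold over untreated; three independent experiments.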

[6] = system: ST14A; assay: Increase in BDNF protein expression in rat ST14A cells expressing RE1/NRSE BDNF promoter after 72 hrs by ELISA relative to control; assay type: functional, cell-based
Method in brief: (§4)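 BDNF protein after 72 h compound exposure: lysis in Tris-HCl pH 7.5, 150 mM NaCl, 1% Triton X-100, 10% glycerol, EDTA/EGTA, protease inhibitors; homogenized, sonicated, centrifuged 15 min at 4 °C; supernatant assayed by BDNF immunoassay, normalized to BCA total protein; fold over untreated cells.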

[7] = system: ST14A; assay: Increase in RE1/NRSE promoter regulated synapsin I mRNA expression in rat ST14A cells at 200 nM after 72 hrs by RT-PCR relative to control; assay type: functional, cell-based
Method in brief: (§5)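 72 h exposure; SYBR Green real-time PCR for synapsin I and M4: 95 °C 3 min, then 40 × (95 °C 30 s, 58 °C 30 s, 72 °C 30 s), melt curve 55–94 °C; normalized to β-actin, fold over untreated; triplicate reactions.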

[8] = system: ST14A; assay: Increase in RE1/NRSE promoter regulated muscarinic M4 receptor mRNA expression in rat ST14A cells at 200 nM after 72 hrs by RT-PCR relative to control; assay type: functional, cell-based; method in brief: as §5
[9] = system: ST14A; assay: Increase in REST/NRSF mRNA expression in rat ST14A cells after 72 hrs by RT-PCR relative to control; assay type: functional, cell-based
Method in brief: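 REST/NRSF transcript by SYBR Green real-time PCR after 72 h exposure: 95 °C 3 min, then 45 × (95 °C 30 s, 60 °C 30 s, 72 °C 30 s), melt curve 55–94 °C; normalized to β-actin, fold over untreated; triplicate reactions.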

[10] = system: ST14A; assay: Increase in E2F1 mRNA expression in rat ST14A cells after 72 hrs by RT-PCR relative to control; assay type: functional, cell-based
Method in brief: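 E2F1 SYBR Green real-time PCR after 72 h exposure: 95 °C 10 min, then 40 × (95 °C 15 s, 60 °C 1 min), fluorescence read at 60 °C, melt curve 55–94 °C; normalized to β-actin, fold over untreated cells; triplicate reactions.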

[11] = Increase in BDNF protein expression in […]/HdhQ11 cells expressing homozygous mutant huntingtin gene at 50 nM after 72 hrs by ELISA relative to control; assay type: functional; method in brief: as §4
[12] = system: neural; assay: Increase in BDNF protein expression in neural cells overexpressing huntingtin mutant gene after 72 hrs by ELISA relative to control; assay type: functional, cell-based; method in brief: as §4
[13] = system: STHdhQ11/HdhQ11; assay: Effect on REST/NRSF translocation in mouse STHdhQ11/HdhQ11 cells expressing homozygous mutant huntingtin gene
[14] = system: ST14A; assay: as §2; assay type: cell-based; method in brief: as §3
[15] = Increase in BDNF protein expression in […]/HdhQ11 cells expressing homozygous mutant huntingtin gene at 200 nM after 72 hrs by ELISA relative to control; assay type: functional; method in brief: as §4
[16] = system: ST14A; assay: […] of REST/NRSF-coupled repression of luciferase tagged rat RE1/NRSE BDNF promoter activity expressed in ST14A cells at 25 nM assessed as increase in luciferase activity; assay type: cell-based; settings: TDE = time-dependent effect
[17] = Increase in cell viability of stress-exposed […]/HdhQ11 cells expressing homozygous mutant huntingtin gene at 50 nM after 48 hrs by MTT assay; assay type: functional
Method in brief: (§6)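 Cells plated at 80,000/well in triplicate, 24 h at 33 °C, washed, switched to serum-deprived medium at 37 °C as stress, with or without compound; MTT read 48 h after treatment, formazan at 560 nm after 1 h at 37 °C; three independent experiments.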

[18] = system: STHdhQ11/HdhQ11; assay: Increase in cell viability of stress-exposed […]/HdhQ11 cells expressing homozygous mutant huntingtin gene at 25 nM after 48 hrs by MTT assay; assay type: functional, cell-based; method in brief: as §6
[19] = species: Mus musculus; assay: Effect on cell proliferation of stress-exposed mouse STHdhQ11/HdhQ11 cells expressing homozygous mutant huntingtin gene assessed as BrdUrd incorporation

SMILES | EC50 [3] | Activity [4] | Activity [5] | Activity [6] | Activity [7] | Activity [8] | Activity [9] | Activity [10] | Activity [12] | Activity [13] | other results
O=C(O)CC[N+](=O)[O-] |  |  |  |  |  |  |  |  |  |  | Activity [1]: inactive; Activity [2]: inactive
Cc1nc2ncccn2c1-c1csc(Nc2ccc(N(C)C)cc2)n1 | 20 nM | Active | Dose-dependent effect | Dose-dependent effect | Active | Active | inactive | inactive | Active | inactive | fold change (FC) [11]: 1.6
COc1ccc(Nc2nc(-c3c(C)nc4cc(C)ccn34)cs2)cc1 | 12 nM | Active | Dose-dependent effect | Dose-dependent effect | Active | Active | inactive | inactive | Active | inactive | Activity [14]: Dose-dependent effect; fold change (FC) [15]: 2; Activity [16]: tde
CC(/C=C/C(=O)NO)=C\[C@@H](C)C(=O)c1ccc(N(C)C)cc1 |  | Active |  |  |  |  |  |  |  |  | Activity [14]: Dose-dependent effect
O=C(CCCCCCC(=O)Nc1ccccc1)NO |  |  |  |  |  |  | Active | Active |  |  | 
CN[C@@H]1C[C@H]2O[C@@](C)([C@@H]1OC)n1c3ccccc3c3c4c(c5c6ccccc6n2c5c31)C(=O)NC4 |  |  |  |  |  |  |  |  |  |  | Activity [2]: inactive
Cc1ccn2c(-c3csc(Nc4ccc(N(C)C)cc4)n3)c(C)nc2c1 | 20 nM | Active | Dose-dependent effect | Dose-dependent effect | Active | Active | inactive | inactive | Active | inactive | fold change (FC) [15]: 2; Activity [17]: 17%; Activity [18]: Active; Activity [19]: inactive
